Assay results taken from ChEMBL document CHEMBL3877271, “Antagonizing STAT3 activation with benzo[b]thiophene 1, 1-dioxide based small molecules” (Eur J Med Chem, 2017).
Active and inactive are the calls of the source. The rule behind the calls is not given here.

What was measured:
MDA-MB-231 [1] = test: Induction of ROS generation in human MDA-MB-231 cells at 1 uM after 24 hrs by DCFH-DA staining based flow cytometry relative to control; format: functional
In short: (§1)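 3 × 10⁵ cells/well in 6-well plates treated 24 h (0, 1, 3, 5 µM). Medium replaced with serum-free medium holding DCFH-DA at 10 µM final, 20 min at 37 °C. Cells washed twice, trypsinised, resuspended in warm PBS and read by flow cytometry.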

MDA-MB-231 [2] = test: Induction of apoptosis in human MDA-MB-231 cells assessed as early apoptotic cells at 7 uM after 24 hrs by Annexin-V FITC/propidium iodide staining based flow cytometry (reference value: 3.8%); format: functional
MDA-MB-231 [3] = test: Induction of apoptosis in human MDA-MB-231 cells assessed as late apoptotic cells at 7 uM after 24 hrs by Annexin-V FITC/propidium iodide staining based flow cytometry (reference value: 1.8%); format: functional
MDA-MB-231 [4] = test: Induction of ROS generation in human MDA-MB-231 cells at 3 uM after 24 hrs by DCFH-DA staining based flow cytometry relative to control; format: functional; in short: as §1
MDA-MB-231 [5] = test: Induction of apoptosis in human MDA-MB-231 cells assessed as early apoptotic cells at 5 uM after 24 hrs by Annexin-V FITC/propidium iodide staining based flow cytometry (reference value: 3.8%); format: functional
[6] = Antiproliferative activity against human HCT116 cells after 72 hrs by MTT assay; format: functional, cell-based; conditions: HCT-116, 72 h
In short: (§2)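 Cells in RPMI-1640 with 10% FBS, penicillin/streptomycin, 37 °C, 5% CO₂; seeded 3000-5000 cells/well, left overnight (16 h), then medium replaced with fresh medium holding serial dilutions in triplicate for 72 h. MTT read-out; viability = absorbance of treated/solvent control × 100%. Stattic served as reference.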

MDA-MB-231 [7] = test: Induction of apoptosis in human MDA-MB-231 cells assessed as live cells at 7 uM after 24 hrs by Annexin-V FITC/propidium iodide staining based flow cytometry (reference value: 90.3%); format: functional
MDA-MB-231 [8] = test: Induction of apoptosis in human MDA-MB-231 cells assessed as live cells at 3 uM after 24 hrs by Annexin-V FITC/propidium iodide staining based flow cytometry (reference value: 90.3%); format: functional
[9] = molecular target: Signal transducer and activator of transcription 3 (Homo sapiens) (UniProt P40763); test: Inhibition of STAT3 dimer DNA binding activity in human MDA-MB-231 nuclear extract at 1 to 5 uM preincubated for 24 hrs followed by addition of [32P]hSIE by electrophoretic mobility shift assay
Sequence of Signal transducer and activator of transcription 3 (Homo sapiens) (P40763 whole entry): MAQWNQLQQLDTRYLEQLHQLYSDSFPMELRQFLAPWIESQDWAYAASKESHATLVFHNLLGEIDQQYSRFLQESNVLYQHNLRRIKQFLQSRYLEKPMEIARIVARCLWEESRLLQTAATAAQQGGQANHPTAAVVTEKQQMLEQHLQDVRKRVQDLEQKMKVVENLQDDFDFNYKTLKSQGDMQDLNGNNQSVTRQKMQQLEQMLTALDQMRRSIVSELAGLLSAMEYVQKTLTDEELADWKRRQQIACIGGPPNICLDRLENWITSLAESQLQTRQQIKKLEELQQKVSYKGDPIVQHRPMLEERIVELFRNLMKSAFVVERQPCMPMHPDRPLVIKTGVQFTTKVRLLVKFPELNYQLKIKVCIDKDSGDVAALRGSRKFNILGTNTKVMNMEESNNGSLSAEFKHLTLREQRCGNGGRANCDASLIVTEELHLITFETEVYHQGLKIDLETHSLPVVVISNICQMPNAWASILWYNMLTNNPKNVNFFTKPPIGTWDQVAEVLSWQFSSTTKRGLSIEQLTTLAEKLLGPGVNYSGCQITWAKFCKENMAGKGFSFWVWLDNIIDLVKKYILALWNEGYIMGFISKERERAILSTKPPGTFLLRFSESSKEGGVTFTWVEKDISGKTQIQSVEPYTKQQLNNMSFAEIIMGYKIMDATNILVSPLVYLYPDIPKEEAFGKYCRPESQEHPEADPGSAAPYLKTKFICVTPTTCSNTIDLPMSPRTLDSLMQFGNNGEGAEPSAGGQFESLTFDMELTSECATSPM
In short: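 Cells treated 24 h in fresh growth medium. Nuclear extracts of equal total protein incubated with ³²P-labelled hSIE oligonucleotide probe and resolved by EMSA; Stattic 5 µM as comparator.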

Mus musculus = test: In vivo inhibition of STAT3 phosphorylation in ICR mouse tumor implanted with mouse 4T1 cells at 10 mg/kg, ip daily for 11 days measured on day 12 by Western blot method; format: functional, organism-based
In short: (§3)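 Male ICR mice, 5 weeks old, inoculated with 2 × 10⁶ 4T1 cells at the right armpit. At 24 h, randomised into groups of 6 and dosed i.p.; vehicle PBS/DMSO (8:2) daily for 11 days. Killed day 12; tumours weighed; TI% = (1 − mean treated/mean control weight) × 100. Tumour p-STAT3 and STAT3 assessed by western blot.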

MDA-MB-231 [10] = test: Induction of apoptosis in human MDA-MB-231 cells assessed as necrotic cells at 5 uM after 24 hrs by Annexin-V FITC/propidium iodide staining based flow cytometry (reference value: 4.1%); format: functional
MDA-MB-231 [11] = test: Induction of apoptosis in human MDA-MB-231 cells assessed as necrotic cells at 3 uM after 24 hrs by Annexin-V FITC/propidium iodide staining based flow cytometry (reference value: 4.1%); format: functional
MDA-MB-231 [12] = test: Induction of apoptosis in human MDA-MB-231 cells assessed as necrotic cells at 7 uM after 24 hrs by Annexin-V FITC/propidium iodide staining based flow cytometry (reference value: 4.1%); format: functional
[13] = Antitumor activity against mouse 4T1 cells implanted in ICR mouse assessed as tumor growth inhibition at 10 mg/kg, ip daily for 11 consecutive days measured on day 12 relative to control; format: functional; conditions: 4T1, ip, 288 h, read-out: TGI; in short: as §3
[14] = Effect on total STAT3 protein level in human MDA-MB-231 cells at 1 to 5 uM after 24 hrs by Western blot method; format: cell-based; conditions: mda-mb-231, 24 h
In short: (§4)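 MDA-MB-231 cells treated 24 h, trypsinised and lysed in RIPA buffer (50 mM Tris-HCl pH 7.4, 150 mM NaCl, 0.25% deoxycholate, 1% NP-40, 1 mM EDTA, protease inhibitors). Equal total protein from whole-cell lysates immunoblotted; Stattic 5 µM used as comparator.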

[15] = Antiproliferative activity against human A549 cells after 72 hrs by MTT assay; format: functional, cell-based; conditions: A549, 72 h; in short: as §2
MDA-MB-231 [16] = test: Induction of apoptosis in human MDA-MB-231 cells assessed as live cells at 1 uM after 24 hrs by Annexin-V FITC/propidium iodide staining based flow cytometry (reference value: 90.3%); format: functional
MDA-MB-231 [17] = test: Induction of apoptosis in human MDA-MB-231 cells assessed as increase in cleaved PARP expression at 1 to 5 uM after 24 hrs by Western blot method; format: functional, cell-based; in short: as §4
MDA-MB-231 [18] = test: Induction of apoptosis in human MDA-MB-231 cells assessed as late apoptotic cells at 3 uM after 24 hrs by Annexin-V FITC/propidium iodide staining based flow cytometry (reference value: 1.8%); format: functional
MCF7 = test: Potency index, ratio of stattic IC50 to compound IC50 for human MCF7 cells; format: functional
MDA-MB-231 [19] = test: Inhibition of colony formation in human MDA-MB-231 cells up to 6 uM incubated for 24 hrs measured after 14 days by crystal violet staining based assay; format: functional, cell-based
In short: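 Cells plated at 800-1000 per well in 6-well plates. Treated next day with vehicle or 0.5-6 µM for 24 h, then grown 10-14 d until colonies appeared. Stained with crystal violet for 4 h; colonies scored manually.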

MDA-MB-231 [20] = test: Potency index, ratio of stattic IC50 to compound IC50 for human MDA-MB-231 cells; format: functional
MDA-MB-231 [21] = test: Induction of apoptosis in human MDA-MB-231 cells assessed as necrotic cells at 1 uM after 24 hrs by Annexin-V FITC/propidium iodide staining based flow cytometry (reference value: 4.1%); format: functional
HCT-116 = test: Potency index, ratio of stattic IC50 to compound IC50 for human HCT116 cells; format: functional
MDA-MB-231 [22] = test: Induction of apoptosis in human MDA-MB-231 cells assessed as early apoptotic cells at 3 uM after 24 hrs by Annexin-V FITC/propidium iodide staining based flow cytometry (reference value: 3.8%); format: functional
[23] = molecular target: Signal transducer and activator of transcription 3 (Homo sapiens) (UniProt P40763); test: Inhibition of STAT3 in human MDA-MB-231 cells assessed as downregulation of Bcl2 expression at 1 to 5 uM after 24 hrs by Western blot method; format: cell-based; in short: as §4
MDA-MB-231 [24] = test: Induction of apoptosis in human MDA-MB-231 cells assessed as increase in cleaved caspase-3 expression at 1 to 5 uM after 24 hrs by Western blot method; format: functional, cell-based; in short: as §4
MDA-MB-231 [25] = test: Induction of apoptosis in human MDA-MB-231 cells assessed as late apoptotic cells at 1 uM after 24 hrs by Annexin-V FITC/propidium iodide staining based flow cytometry (reference value: 1.8%); format: functional

## O=S1(=O)C=Cc2cccc(Nc3cccc(C(F)(F)F)c3)c21
MDA-MB-231 [1]
  fold change (FC): 1.37
MDA-MB-231 [2]
  Activity: 12.2%
MDA-MB-231 [3]
  Activity: 8.7%
MDA-MB-231 [4]
  fold change (FC): 1.74
MDA-MB-231 [5]
  Activity: 10.3%
[6]
  IC50: 330 nM
MDA-MB-231 [7]
  Activity: 72.2%
MDA-MB-231 [8]
  Activity: 83.4%
[9]
  inhibition: Active
Mus musculus
  inhibition: Active
MDA-MB-231 [10]
  Activity: 7.2%
MDA-MB-231 [11]
  Activity: 5.8%
MDA-MB-231 [12]
  Activity: 6.9%
[13]
  inhibition in vivo at 10 mg/kg: 61%
[14]
  Activity: Non-Toxic
[15]
  IC50: 360 nM
MDA-MB-231 [16]
  Activity: 84.2%
MDA-MB-231 [17]
  Activity: Active
MDA-MB-231 [18]
  Activity: 4.1%
MCF7
  Ratio IC50: 1.5 - 12
MDA-MB-231 [19]
  inhibition: Active
MDA-MB-231 [20]
  Ratio IC50: 1.5 - 12
MDA-MB-231 [21]
  Activity: 6.2%
HCT-116
  Ratio IC50: 1.5 - 12
MDA-MB-231 [22]
  Activity: 6.8%
[23]
  inhibition: Active
MDA-MB-231 [24]
  Activity: Active
MDA-MB-231 [25]
  Activity: 3.4%
